Assay results published in ChEMBL document CHEMBL1955716, “Synthesis and evaluation of CS-2100, a potent, orally active and S1P(3)- sparing S1P(1) agonist” (Eur J Med Chem, 2012).
pEC50: −log10 of the molar value. Blank lines part the entries; values can stand above or below the compound they belong to. Active and inactive are the calls of the source. No cut-off for these calls is given here.

Legend:
[1] = Cmax in Lewis rat at 0.1 mg/kg, po; format: ADME, organism-based; set-up: dose 0.1 mg/kg, route oral; conditions: in vivo
Method in brief: (§1)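 Male Lewis rats given a single oral dose (0.1 or 1 mg/kg) suspended in 1% methyl cellulose; plasma taken from the blood samples of the lymphocyte-count study, 5 rats per time point up to 72 h. Drug quantified by LC–MS/MS after solid-phase extraction on a C18 column. Noncompartmental parameters calculated from mean concentrations.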

Mus musculus [2] = experiment: Antimultiple sclerosis activity in C57BL/6J mouse assessed as reduction of experimental autoimmune encephalomyelitis score at 1 mg/kg, po qd for 23 days; format: functional, organism-based; set-up: dose 1 mg/kg
[3] = Metabolic stability in liver microsomes assessed as 4-PBA level; format: ADME, Microsome
[4] = Agonist activity at rat S1P3 receptor expressed in CHO-K1 cells assessed as induction of GTPgammaS binding; format: cell-based
Method in brief: (§2)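 Membranes from CHO cells expressing rat or human S1P1 or S1P3, homogenized in 5 mM Tris–HCl pH 7.4, 0.25 M sucrose, 1 mM EDTA, 1 mM EGTA and spun at 100,000 × g for 60 min at 4 °C. Serial compound dilutions added to 1–10 µg protein/well, and [35S]GTPγS binding measured. EC50 is the midpoint between vehicle binding ratio and maximal response. Selectivity is the S1P3/S1P1 EC50 ratio.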

[5] = biological target: Sphingosine 1-phosphate receptor 3 (Homo sapiens, UniProt Q99500); experiment: Agonist activity at human S1P3 receptor expressed in CHO-K1 cells assessed as induction of GTPgammaS binding; format: functional, cell-based; method in brief: as §2
Rattus norvegicus [6] = experiment: Drug metabolism in po dosed rat plasma assessed as 4-PBA level; format: ADME, organism-based; conditions: in vivo
[7] = Cmax in C57BL/6J mouse at 1 mg/kg, po; format: ADME, organism-based; set-up: dose 1 mg/kg, route oral; conditions: in vivo
Method in brief: (§3)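 Male C57BL/6J mice given 1 mg/kg orally at 5 ml/kg as a solution in dimethyl acetamide/25% Purebright/water (1/8/1). Plasma assayed by LC–MS/MS after solid-phase extraction, 5 animals per time point. Noncompartmental analysis performed on mean concentrations.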

[8] = Tmax in Lewis rat at 1 mg/kg, po; format: ADME, organism-based; set-up: dose 1 mg/kg, route oral; conditions: in vivo; method in brief: as §1
[9] = biological target: Sphingosine 1-phosphate receptor 1 (Rattus norvegicus, UniProt P48303); experiment: Agonist activity at rat S1P1 receptor expressed in CHO-K1 cells assessed as induction of GTPgammaS binding; format: functional, cell-based; method in brief: as §2
Rattus norvegicus [10] = experiment: Immunomodulatory activity in Lewis rat assessed as decrease in peripheral blood lymphocyte numbers at 0.1 mg/kg, po after 8 hrs relative to control; format: functional; set-up: scale not given: the % may be the effect or the level left
Method in brief: (§4)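 Male Lewis rats, 5 weeks old, 5 per group. Single oral dose (0.1 or 1 mg/kg) suspended in 1% w/v methyl cellulose #400 at 5 ml/kg; vehicle controls. Postcaval vein blood taken under ether anesthesia at 0.5–48 h into EDTA tubes. Absolute lymphocytes counted on a full blood count analyzer, expressed relative to vehicle control, mean ± SE.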

Rattus norvegicus [11] = experiment: Immunomodulatory activity in Lewis rat assessed as decrease in peripheral blood lymphocyte numbers at 0.1 to 1 mg/kg, po after 24 to 48 hrs; format: functional, organism-based; method in brief: as §4
[12] = AUC (0 to 72 hrs) in C57BL/6J mouse at 1 mg/kg, po; format: ADME, organism-based; set-up: time < 72 hr, dose 1 mg/kg, route oral; conditions: plasma; method in brief: as §3
[13] = Tmax in C57BL/6J mouse at 1 mg/kg, po; format: ADME, organism-based; set-up: dose 1 mg/kg, route oral; conditions: in vivo; method in brief: as §3
[14] = Metabolic stability in liver microsomes assessed as degradation of 1,2,4-oxadiazole ring; format: ADME, Microsome
[15] = Terminal half life in C57BL/6J mouse at 1 mg/kg, po; format: ADME, organism-based; set-up: dose 1 mg/kg, route oral; conditions: in vivo, read-out: beta t1/2 (converted); method in brief: as §3
Rattus norvegicus [16] = experiment: Immunomodulatory activity in Lewis rat assessed as decrease in peripheral blood lymphocyte numbers at 1 mg/kg, po after 8 hrs relative to control; format: functional; set-up: scale not given: the % may be the effect or the level left; method in brief: as §4
[17] = Cmax in Lewis rat at 1 mg/kg, po; format: ADME, organism-based; set-up: dose 1 mg/kg, route oral; conditions: in vivo; method in brief: as §1
[18] = Tmax in Lewis rat at 0.1 mg/kg, po; format: ADME, organism-based; set-up: dose 0.1 mg/kg, route oral; conditions: in vivo; method in brief: as §1
[19] = biological target: T1, Sphingosine 1-phosphate receptor 4 (Homo sapiens, UniProt O95977); experiment: Agonist activity at human S1P4 receptor; format: functional
T1 sequence (O95977 whole entry): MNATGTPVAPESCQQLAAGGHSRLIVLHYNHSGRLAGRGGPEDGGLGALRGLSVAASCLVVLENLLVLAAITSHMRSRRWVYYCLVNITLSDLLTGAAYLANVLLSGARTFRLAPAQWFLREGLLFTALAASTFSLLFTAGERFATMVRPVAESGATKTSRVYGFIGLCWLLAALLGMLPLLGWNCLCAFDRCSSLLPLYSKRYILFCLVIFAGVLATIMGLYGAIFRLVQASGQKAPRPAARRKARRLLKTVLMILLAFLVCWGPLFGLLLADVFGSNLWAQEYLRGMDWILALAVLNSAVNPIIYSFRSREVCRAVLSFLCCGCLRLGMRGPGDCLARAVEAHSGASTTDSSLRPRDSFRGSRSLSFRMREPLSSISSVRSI

Mus musculus [20] = experiment: Antimultiple sclerosis activity in C57BL/6J mouse assessed as reduction of experimental autoimmune encephalomyelitis score at 0.3 mg/kg, po qd for 23 days; format: functional, organism-based; set-up: dose 0.3 mg/kg
Rhesus monkey = experiment: Drug metabolism in po dosed monkey plasma assessed as 4-PBA level; format: ADME, organism-based, Macaca mulatta; conditions: in vivo
[21] = AUC (0 to 72 hrs) in Lewis rat at 1 mg/kg, po; format: ADME, organism-based; set-up: time < 72 hr, dose 1 mg/kg, route oral; conditions: plasma; method in brief: as §1
Homo sapiens = organism: Homo sapiens; experiment: Selectivity ratio of EC50 for human S1P3 receptor to EC50 for human S1P1 receptor; method in brief: as §2
[22] = Terminal half life in Lewis rat at 1 mg/kg, po; format: ADME, organism-based; set-up: dose 1 mg/kg, route oral; conditions: in vivo, read-out: beta t1/2 (converted); method in brief: as §1
[23] = Terminal half life in Lewis rat at 0.1 mg/kg, po; format: ADME, organism-based; set-up: dose 0.1 mg/kg, route oral; conditions: in vivo, read-out: beta t1/2 (converted); method in brief: as §1
[24] = AUC (0 to 72 hrs) in Lewis rat at 0.1 mg/kg, po; format: ADME, organism-based; set-up: time < 72 hr, dose 0.1 mg/kg, route oral; conditions: plasma; method in brief: as §1
Rattus norvegicus [25] = experiment: Antiarthritic activity in po dosed Lewis rat assessed as reduction of adjuvant-induced right hind foot volume administered as qd for 18 days; format: functional; conditions: 432 h, read-out: ID50 (the source's name)
Method in brief: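 Lewis rats injected intradermally with adjuvant (0.05 ml) in the right hind footpad. Oral dosing at 0.1, 0.3, 1 or 3 mg/kg in 1% methyl cellulose, 5 ml/kg, once daily from Day 0 for 18 days; uninjected normal group. Right foot volume measured by plethysmometer on Days 0–18. % inhibition computed against control and normal, and ID50 taken by least-squares regression of % inhibition against log dose at Day 18.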

[26] = biological target: Sphingosine 1-phosphate receptor 5 (Homo sapiens, UniProt Q9H228); experiment: Agonist activity at human S1P5 receptor; format: functional
Rattus norvegicus [27] = organism: Rattus norvegicus; experiment: Selectivity ratio of EC50 for rat S1P3 receptor to EC50 for rat S1P1 receptor; method in brief: as §2

Sphingosine 1-phosphate receptor 3, sequence (Q99500 whole entry): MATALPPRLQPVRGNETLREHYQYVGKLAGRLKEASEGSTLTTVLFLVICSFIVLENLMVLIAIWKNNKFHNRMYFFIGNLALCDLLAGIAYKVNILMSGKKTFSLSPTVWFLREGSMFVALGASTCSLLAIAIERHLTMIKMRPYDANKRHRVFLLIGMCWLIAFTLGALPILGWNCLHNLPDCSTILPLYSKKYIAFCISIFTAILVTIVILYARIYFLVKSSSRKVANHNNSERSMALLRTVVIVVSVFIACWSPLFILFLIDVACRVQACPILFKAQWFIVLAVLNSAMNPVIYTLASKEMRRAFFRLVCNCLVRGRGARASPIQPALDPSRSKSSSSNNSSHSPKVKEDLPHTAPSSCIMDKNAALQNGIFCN
Sphingosine 1-phosphate receptor 1, sequence (P48303 whole entry): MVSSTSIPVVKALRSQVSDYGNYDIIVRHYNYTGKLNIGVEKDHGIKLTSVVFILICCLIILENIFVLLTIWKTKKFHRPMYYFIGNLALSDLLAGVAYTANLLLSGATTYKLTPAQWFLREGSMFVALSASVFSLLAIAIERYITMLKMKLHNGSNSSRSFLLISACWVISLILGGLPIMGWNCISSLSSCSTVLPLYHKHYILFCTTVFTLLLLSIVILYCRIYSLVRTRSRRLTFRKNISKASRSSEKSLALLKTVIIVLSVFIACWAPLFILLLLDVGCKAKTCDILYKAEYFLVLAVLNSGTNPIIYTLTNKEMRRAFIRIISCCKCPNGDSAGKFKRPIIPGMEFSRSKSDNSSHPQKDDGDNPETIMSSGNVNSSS
Sphingosine 1-phosphate receptor 5, sequence (Q9H228 whole entry): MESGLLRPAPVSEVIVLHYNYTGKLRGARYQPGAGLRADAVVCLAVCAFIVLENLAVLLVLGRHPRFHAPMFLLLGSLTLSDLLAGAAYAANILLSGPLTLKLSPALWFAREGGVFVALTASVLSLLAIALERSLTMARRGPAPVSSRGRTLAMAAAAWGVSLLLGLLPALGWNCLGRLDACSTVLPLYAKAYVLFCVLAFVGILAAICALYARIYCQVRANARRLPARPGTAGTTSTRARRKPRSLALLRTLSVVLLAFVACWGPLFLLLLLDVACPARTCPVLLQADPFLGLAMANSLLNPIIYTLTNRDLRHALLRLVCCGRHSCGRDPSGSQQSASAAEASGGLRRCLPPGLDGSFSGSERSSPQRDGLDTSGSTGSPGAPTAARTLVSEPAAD

Cmax [1]: 17.4 ng/mL
Stability [3]: Stable
pEC50 [4]: 5.13
pEC50 [5]: < 4.70
Drug metabolism (Rattus norvegicus [6]): Active
Cmax [7]: 135 ng/mL
Tmax [8]: 4 h
pEC50 [9]: 8.82
AUC(0-t) at 72 h [12]: 1540 ng·h/mL
Tmax [13]: 2 h
Stability [14]: Stable
half-life [15]: 13.9 h
Cmax [17]: 186 ng/mL
Tmax [18]: 4 h
pEC50 [19]: 7.24
Drug metabolism (Rhesus monkey): Active
AUC(0-t) at 72 h [21]: 2670 ng·h/mL
Ratio EC50 (Homo sapiens): > 5000
half-life [22]: 8.73 h
half-life [23]: 12.4 h
AUC(0-t) at 72 h [24]: 268 ng·h/mL
pEC50 [26]: 7.77
Compound: CCc1cc(CN2CC(C(=O)O)C2)sc1-c1noc(-c2ccc(Oc3ccccc3)cc2)n1
Activity (Mus musculus [2]): Active
Activity (Rattus norvegicus [10]): 27%
Activity (Rattus norvegicus [11]): inactive
Activity (Rattus norvegicus [16]): 11%
Activity (Mus musculus [20]): Active
ED50 (Rattus norvegicus [25]): 0.44 mg/kg

pEC50 [4]: 8.89
Compound: CCCCCCCCc1ccc(CC[C@](N)(CO)COP(=O)(O)O)cc1 [FTY720-P]

pEC50 [4]: 6.70
Ratio EC50 (Rattus norvegicus [27]): 100
Ratio EC50 (Homo sapiens): 320
Compound: Cc1ccc(CCCC(=O)c2ccc(CC[C@@](C)(N)COP(=O)(O)O)n2C)cc1
